Measurements: ChEMBL document CHEMBL1154400, “Pharmacokinetics of single- and multiple-dose oral clarithromycin in soft tissues determined by microdialysis” (Antimicrob Agents Chemother, 2007)

Legend:
[1] = Cmax in fasting human interstitial-space fluid of subcutaneous adipose tissue at 250 mg, po; type: ADME, organism-based
Summary of the method: (§1)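 Healthy male volunteers aged 25-37 y, fasting; single oral 250 mg tablet after 60-min probe equilibration. Microdialysis probes in skeletal muscle and subcutaneous adipose tissue, perfused with Ringer's at 1.5 µl/min; dialysate and antecubital venous blood sampled every 20 min to 4 h, then every 30 min to 8 h. HPLC assay. Interstitial concentration = 100 x Cdialysate/recovery.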

[2] = Cmax in fasting human interstitial-space fluid of skeletal muscle at 250 mg, po; type: ADME, organism-based, Muscle tissue; design: dose 250 mg, route oral; summary of the method: as §1
[3] = Tmax in fasting human plasma at 250 mg, po; type: ADME, organism-based; summary of the method: as §1
[4] = Tmax in fasting human plasma unbound fraction at 250 mg, po; type: ADME, organism-based
Summary of the method: (§2)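 Free plasma concentrations obtained by applying each volunteer's measured protein binding to total plasma concentrations, measured by HPLC after the 250 mg single dose or the 500 mg b.i.d. steady-state dose, with sampling over 8 h.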

[5] = Tmax in fasting human interstitial-space fluid of subcutaneous adipose tissue at 250 mg, po; type: ADME, organism-based; summary of the method: as §1
[6] = Tmax in fasting human interstitial-space fluid of skeletal muscle at 250 mg, po; type: ADME, organism-based, Muscle tissue; summary of the method: as §1
[7] = Terminal half life in fasting human plasma at 250 mg, po; type: ADME, organism-based; conditions: read-out: beta t1/2 (converted); summary of the method: as §1
[8] = Terminal half life in fasting human plasma unbound fraction at 250 mg, po; type: ADME, organism-based; conditions: read-out: beta t1/2 (converted); summary of the method: as §2
[9] = Terminal half life in fasting human interstitial-space fluid of subcutaneous adipose tissue at 250 mg, po; type: ADME, organism-based; conditions: read-out: beta t1/2 (converted); summary of the method: as §1
[10] = Terminal half life in fasting human interstitial-space fluid of skeletal muscle at 250 mg, po; type: ADME, organism-based, Muscle tissue; conditions: read-out: beta t1/2 (converted); summary of the method: as §1
Homo sapiens [11] = assay: Volume of distribution at terminal phase in fasting human plasma at 250 mg, po; type: ADME, organism-based; conditions: in vivo
Summary of the method: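 Single oral 250 mg tablet given to fasting healthy male volunteers (n=7, 25–37 y). Venous plasma (lithium heparin) was sampled every 20 min over 0–4 h and every 30 min over 4–8 h, then analysed by reverse-phase HPLC. Vz = dose × F/(AUC0-∞ × kel), with bioavailability F set at 55%. AUC was calculated by the linear trapezoidal rule.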

[12] = Total clearance in fasting human plasma at 250 mg, po; type: ADME, organism-based
[13] = AUC (0 to 8 hrs) in human plasma at 500 mg, po, bid for 3 to 5 days; type: ADME, organism-based; design: dose 500 mg, time < 8 hr, route oral
Summary of the method: (§3)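 Oral clarithromycin 500 mg b.i.d. for 3-5 days, starting 12 h after a single 250 mg dose; last dose given supervised on the morning of day 2 after a baseline blood draw and a 2-h trough dialysate. Sampling as on day 1: microdialysis of muscle and adipose tissue plus venous plasma over 8 h, HPLC. Dialysate concentrations corrected for individual recovery.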

Homo sapiens [14] = assay: Free AUC (0 to 8 hrs) in human plasma at 500 mg, po, bid for 3 to 5 days; type: ADME, organism-based; conditions: in vivo; summary of the method: as §2
[15] = AUC (0 to 8 hrs) in human interstitial-space fluid of subcutaneous adipose tissue at 500 mg, po, bid for 3 to 5 days; type: ADME, organism-based; summary of the method: as §3
[16] = AUC (0 to 8 hrs) in human interstitial-space fluid of skeletal muscle at 500 mg, po, bid for 3 to 5 days; type: ADME, organism-based, Muscle tissue; design: dose 500 mg, time < 8 hr, route oral; summary of the method: as §3
[17] = AUC (0 to 24 hrs) in human plasma at 500 mg, po, bid for 3 to 5 days; type: ADME, organism-based; design: time < 24 hr, dose 500 mg, route oral; summary of the method: as §3
Homo sapiens [18] = assay: Free AUC (0 to 24 hrs) in human plasma at 500 mg, po, bid for 3 to 5 days; type: ADME, organism-based; conditions: in vivo; summary of the method: as §2
[19] = AUC (0 to 24 hrs) in human interstitial-space fluid of subcutaneous adipose tissue at 500 mg, po, bid for 3 to 5 days; type: ADME, organism-based; summary of the method: as §3
[20] = AUC (0 to 24 hrs) in human interstitial-space fluid of skeletal muscle at 500 mg, po, bid for 3 to 5 days; type: ADME, organism-based, Muscle tissue; design: dose 500 mg, time < 24 hr, route oral; summary of the method: as §3
[21] = Cmax in human plasma at 500 mg, po, bid for 3 to 5 days; type: ADME, organism-based; design: dose 500 mg, route oral; summary of the method: as §3
Homo sapiens [22] = assay: Free Cmax in human plasma at 500 mg, po, bid for 3 to 5 days; type: ADME, organism-based; conditions: in vivo; summary of the method: as §2
[23] = Cmax in human interstitial-space fluid of subcutaneous adipose tissue at 500 mg, po, bid for 3 to 5 days; type: ADME, organism-based; summary of the method: as §3
[24] = Cmax in human interstitial-space fluid of skeletal muscle at 500 mg, po, bid for 3 to 5 days; type: ADME, organism-based, Muscle tissue; design: dose 500 mg, route oral; summary of the method: as §3
[25] = Ratio of AUC (0 to 24 hrs) in human interstitial-space fluid of skeletal muscle to free AUC (0 to 24 hrs) in human plasma at 500 mg, po bid
[26] = Ratio of AUC (0 to 24 hrs) in human interstitial-space fluid of subcutaneous adipose tissue to free AUC (0 to 24 hrs) in human plasma at 500 mg, po bid

CC[C@H]1OC(=O)[C@H](C)[C@@H](O[C@H]2C[C@@](C)(OC)[C@@H](O)[C@H](C)O2)[C@H](C)[C@@H](O[C@@H]2O[C@H](C)C[C@H](N(C)C)[C@H]2O)[C@](C)(OC)C[C@@H](C)C(=O)[C@H](C)[C@@H](O)[C@]1(C)O [CLARITHROMYCIN]
Cmax [1]: 70 ng/mL | Cmax [2]: 80 ng/mL | Tmax [3]: 2.6 h | Tmax [4]: 2.6 h | Tmax [5]: 3 h | Tmax [6]: 3 h | half-life [7]: 1.9 h | half-life [8]: 1.9 h | half-life [9]: 2.4 h | half-life [10]: 3.1 h | Vbeta (Homo sapiens [11]): 94 L | CL/F [12]: 620 mL/min | AUC at 8 h [13]: 10600 ng·h/mL | fAUC (Homo sapiens [14]): 2260 ng·h/mL | AUC [15]: 840 ng·h/mL | AUC at 8 h [16]: 920 ng·h/mL | AUC at 24 h [17]: 26800 ng·h/mL | fAUC (Homo sapiens [18]): 5850 ng·h/mL | AUC [19]: 2220 ng·h/mL | AUC at 24 h [20]: 2420 ng·h/mL | Cmax [21]: 2210 ng/mL | fCmax (Homo sapiens [22]): 0.58 mg/L | Cmax [23]: 230 ng/mL | Cmax [24]: 230 ng/mL | Kp uu [25]: 0.41 | Kp uu [26]: 0.39
